Published values of several laboratories.
Protocols differ between the studies behind these lines.
Target: Mitogen-activated protein kinase kinase kinase kinase 5 (MAP4K5, Homo sapiens, UniProt Q9Y4K4)

With `CCN1CCN(Cc2ccc(C(=O)Nc3ccc(C)c(Oc4ccc5c(c4)CC(=O)N5)c3)cc2C(F)(F)F)CC1` the remaining binding was 100% (binding, competition with immobilised ligand; 1 µM).
`CNC(=O)c1ccc(Nc2ncc(C(F)(F)F)c(NCc3nccnc3N(C)S(C)(=O)=O)n2)cc1` gave a remaining binding of 100% (cell-free assay, competition with immobilised ligand; 0.1 µM).
With `COc1cnc(Nc2cccc(S(N)(=O)=O)c2)nc1N1CCN(c2ccccc2)CC1` the remaining binding was 100% (binding, competition with immobilised ligand; 1 µM).
The remaining binding of `N[C@@H]1CCN(c2nccc(-c3cnn4ncccc34)n2)C1` is reported as 100% (binding; 1 µM).
The remaining binding of `O=C(NCCCN1CCOCC1)c1ccc(Nc2nccc(-c3cc4ccccc4s3)n2)cc1` is reported as 82% (binding, competition with immobilised ligand; 1 µM).
`C[C@@H](c1ccc(-n2cnc3c(N)ncnc32)cc1)N1CCc2nn(C)c(Cc3ccccc3)c2C1=O` has a remaining binding of 87% (binding, competition with immobilised ligand; 0.1 µM).
With `Nc1c(C(=O)NCc2ccc(C(=O)NCCCC3CCCCC3)cc2)cnn1-c1ccccc1` the remaining binding was 100% (cell-free assay, competition with immobilised ligand; 0.1 µM).
For `CC1CCCN1c1nccc(-c2cnn3ncccc23)n1` (centres unmarked), the remaining binding was 100% (binding; 1 µM).
With `c1cncc(-c2cccc(Nc3nccc(NC4CCCCC4)n3)c2)c1` the remaining binding was 91% (binding, competition with immobilised ligand; 10 µM).
`COc1ccc2c(O[C@@H]3C[C@H]4C(=O)N[C@]5(C(=O)O)CC5/C=C\CCCCC[C@H](NC(=O)OC5CCCC5)C(=O)N4C3)cc(-c3csc(NC(=O)C(C)C)n3)nc2c1C` (some centres unmarked) gave a remaining binding of 100% (cell-free assay, competition with immobilised ligand; 1 µM).
`F[C@@H]1CCN(c2nccc(-c3cnn4ncccc34)n2)C1` gave a remaining binding of 79% (binding; 1 µM).
With `O=c1nc(-c2ccccn2)sc2ccccc12` the remaining binding was 100% (binding, competition with immobilised ligand; 1 µM).
The remaining binding of `O=C(NCCCN1CCOCC1)c1ccc(Nc2ncc(Cl)c(-c3ccc(Cl)s3)n2)cc1` is reported as 63% (binding, competition with immobilised ligand; 1 µM).
`C[C@@H]1CCN(c2nccc(-c3cnn4ncccc34)n2)C1` has a remaining binding of 93% (binding; 1 µM).
For `O=C(O)[C@@H]1[C@@H](Cn2nnc3ccccc3c2=O)CC[C@H]1C(=O)c1ccc(OCCC2CCOCC2)cc1`, the remaining binding was 100% (cell-free assay, competition with immobilised ligand; 1 µM).
With `O=C(Nc1c[nH]nc1C(=O)NC1CCNCC1)c1cc(F)cc(F)c1` the remaining binding was 100% (binding, competition with immobilised ligand; 1 µM).
`CN(CCCC(F)(F)F)c1nccc(-c2cnn3ncccc23)n1` gave a remaining binding of 100% (binding; 1 µM).
For `Nc1ncc2c(n1)-c1c([nH]c3ccc(C#CC4CC4)cc13)CCCC2`, the remaining binding was 82% (binding, competition with immobilised ligand; 1 µM).
`O=C(N1CCS(=O)(=O)CC1)N1C[C@H](c2ccc(OC(F)(F)F)cc2)C[C@H](c2nc(C3CC3)no2)C1` gave a remaining binding of 100% (cell-free assay, competition with immobilised ligand; 1 µM).
For `CN(C)c1nccc(-c2cnn3ncccc23)n1`, the remaining binding was 88% (binding; 1 µM).
